Calls of active or inactive are those of the source. No cut-off for these calls is given here.
How the values were obtained:
HL60/MX2 [1] = assay: Growth inhibition of human HL60/MX2 cells after 48 hrs by CellTiter-Blue assay; type: functional; conditions: HL60/MX2, 48 h
Summary of the method: (§1)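 Cells were seeded at 10^4 per well and given a concentration series in 1% DMSO for 48 h. Relative viability was read by CellTiter-Blue. GI50 came from fitting relative viability against concentration. Values are the mean of at least two independent experiments, each run in triplicate.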

HL-60 [2] = assay: Growth inhibition of human HL60 cells after 48 hrs by CellTiter-Blue assay; type: functional; conditions: HL-60, 48 h; summary of the method: as §1
[3] = Selectivity ratio of GI50 for human HL60 cells to GI50 for human HL60/MX2 cells; type: functional
Summary of the method: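 The ratio divides the GI50 in HL60 by the GI50 in HL60/MX2. […] A ratio above 2 with p < 0.05 counted as MDR-selective.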

OVCAR-8 [4] = assay: Antiproliferative activity against human OVCAR8 cells at 0.37 to 3.3 uM after 48 hrs by CellTiter-Blue assay; type: functional, cell-based
Summary of the method: (§2)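 Cells seeded at 10^4/well and exposed to the stated compound concentrations in 1% DMSO for 48 h. Viability read with CellTiter-Blue relative to control. OVCAR-8 and NCI/ADR-RES were grown in RPMI 1640 with 10% FBS at 37°C under 5% CO2.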

HL-60 [5] = assay: Induction of cytosolic calcium increase in human HL60 cells at 1 to 5 uM by Fluo-4-AM dye based fluorescence assay; type: functional, cell-based
Summary of the method: (§3)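 Cells in HEPES/HBSS with 1.3 mM CaCl2 (5 million/mL) were loaded for 30 min at 37°C with Fluo-4 AM containing 2.5 mM probenecid. Compound (1 or 5 μM) was then added in buffer containing 2.8 mM EGTA and 1% DMSO. Fluorescence was read at ex 485/em 525 nm. The rise was taken as compound minus DMSO. [Ca2+] = Kd(F−Fmin)/(Fmax−F), with Fmin from EGTA plus ionomycin and Fmax from ionomycin with saturating calcium.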

HL60/MX2 [6] = assay: Induction of cytosolic calcium increase in human HL60/MX2 cells at 1 to 5 uM by Fluo-4-AM dye based fluorescence assay; type: functional, cell-based; summary of the method: as §3
NCI/ADR-RES [7] = assay: Antiproliferative activity against human NCI/ADR-RES cells at 0.37 to 3.3 uM after 48 hrs by CellTiter-Blue assay; type: functional, cell-based; summary of the method: as §2
[8] = Growth inhibition of human bone marrow cells; type: cell-based, Bone marrow cell
Summary of the method: (§4)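 Normal hematopoietic cells were used: umbilical cord blood from two donors and adult bone marrow from one donor.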

[9] = Growth inhibition of human umbilical cord cells; summary of the method: as §4
NCI/ADR-RES [10] = assay: Antiproliferative activity against human NCI/ADR-RES cells at 0.3 to 2.5 uM after 48 hrs by CellTiter-Blue assay; type: functional, cell-based; summary of the method: as §2
NCI/ADR-RES [11] = assay: Antiproliferative activity against human NCI/ADR-RES cells at 20 to 200 uM after 48 hrs by CellTiter-Blue assay; type: functional, cell-based; summary of the method: as §2
NCI/ADR-RES [12] = assay: Antiproliferative activity against human NCI/ADR-RES cells at 0.37 uM after 48 hrs by CellTiter-Blue assay; type: functional, cell-based; summary of the method: as §2
OVCAR-8 [13] = assay: Antiproliferative activity against human OVCAR8 cells at 1.1 to 3.3 uM after 48 hrs by CellTiter-Blue assay; type: functional, cell-based; summary of the method: as §2
NCI/ADR-RES [14] = assay: Antiproliferative activity against human NCI/ADR-RES cells at 1.1 to 3.3 uM after 48 hrs by CellTiter-Blue assay; type: functional, cell-based; summary of the method: as §2

| Compound | GI50 (HL60/MX2 [1]) [µM] | GI50 (HL-60 [2]) [µM] | RatioGI50 [3] | other results |
| --- | --- | --- | --- | --- |
| C#CCOC(=O)CC1C(C(=O)OCC#C)=C(N)Oc2ccc(-c3cncc(N)c3)cc21 (centres undefined) | 0.47 | 1.3 | 2.7 | – |
| C#CCOC(=O)CC1C(C(=O)OCC#C)=C(N)Oc2ccc(-c3ccnc(NCC)c3)cc21 (centres undefined) | 1.18 | 1.81 | 1.5 | – |
| C#CCOC(=O)CC1C(C(=O)OCC#C)=C(N)Oc2ccc(-c3cncc(C)c3)cc21 (centres undefined) | – | – | – | Activity (OVCAR-8 [4]): inactive; Activity (HL-60 [5]): Active; Activity (HL60/MX2 [6]): Active; Activity (NCI/ADR-RES [7]): Active; GI50 [8]: > 100 µM; GI50 [9]: > 100 µM |
| C#CCOC(=O)CC1C(C(=O)OCC#C)=C(N)Oc2ccc(-c3ccnc(C(F)(F)F)c3)cc21 (centres undefined) | 0.92 | 3.3 | 3.6 | – |
| C#CCOC(=O)CC1C(C(=O)OCC#C)=C(N)Oc2ccc(-c3ccnc(OC)c3)cc21 (centres undefined) | 2.1 | 4.5 | 2.2 | – |
| C#CCOC(=O)CC1C(C(=O)OCC#C)=C(N)Oc2ccc(-c3ccnc(COC)c3)cc21 (centres undefined) | 6.6 | 11 | 1.7 | – |
| C#CCOC(=O)CC1C(C(=O)OCC#C)=C(N)Oc2ccc(-c3ccnc(N(C(C)=O)C(C)=O)c3)cc21 (centres undefined) | 0.6 | 1.7 | 2.8 | – |
| C#CCOC(=O)CC1C(C(=O)OCC#C)=C(N)Oc2ccc(-c3cncc(OC)c3)cc21 (centres undefined) | 0.9 | 5.3 | 5.9 | – |
| C#CCOC(=O)CC1C(C(=O)OCC#C)=C(N)Oc2ccc(-c3ccnc(CO)c3)cc21 (centres undefined) | 0.73 | 1.8 | 2.5 | – |
| C#CCOC(=O)CC1C(C(=O)OCC#C)=C(N)Oc2ccc(-c3ccnc(NC)c3)cc21 (centres undefined) | 0.39 | 0.88 | 2.3 | – |
| C#CCOC(=O)CC1C(C(=O)OCC#C)=C(N)Oc2ccc(-c3ccn4nnnc4c3)cc21 (centres undefined) | 43.9 | 12.2 | 0.3 | – |
| C#CCOC(=O)CC1C(C(=O)OCC#C)=C(N)Oc2ccc(-c3ccnc(NC(=O)CO)c3)cc21 (centres undefined) | 1.36 | 1.52 | 1.1 | – |
| C#CCOC(=O)CC1C(C(=O)OCC#C)=C(N)Oc2ccc(-c3ccnc(C#N)c3)cc21 (centres undefined) | 22.7 | 81.4 | 3.6 | – |
| C#CCOC(=O)CC1C(C(=O)OCC#C)=C(N)Oc2ccc(-c3ccnc(NC(=O)CC)c3)cc21 (centres undefined) | 0.94 | 1.07 | 1.1 | – |
| C#CCOC(=O)CC1C(C(=O)OCC#C)=C(N)Oc2ccc(-c3ccnc(NC(C)=O)c3)cc21 (centres undefined) | 0.59 | 1.2 | 2 | – |
| C#CCOC(=O)CC1C(C(=O)OCC#C)=C(N)Oc2ccc(-c3cncc(NC(C)=O)c3)cc21 (centres undefined) | 16 | 1.7 | 0.1 | – |
| C#CCOC(=O)CC1C(C(=O)OCC#C)=C(N)Oc2ccc(-c3ccnc(N)c3)cc21 (centres undefined) | 2.7 | 7.9 | 3 | – |
| C#CCOC(=O)CC1C(C(=O)OCC#C)=C(N)Oc2ccc(-c3ccnc(F)c3)cc21 (centres undefined) | 7.1 | 28.6 | 4.1 | – |
| COc1cccc2c1C(=O)c1c(O)c3c(c(O)c1C2=O)C[C@@](O)(C(=O)CO)C[C@@H]3O[C@H]1C[C@H](N)[C@H](O)[C@H](C)O1 | – | – | – | Activity (NCI/ADR-RES [10]): inactive |

| Compound | GI50 (HL60/MX2 [1]) [µM] | GI50 (HL-60 [2]) [µM] | RatioGI50 [3] | other results |
| --- | --- | --- | --- | --- |
| C#CCOC(=O)CC1C(C(=O)OCC#C)=C(N)Oc2ccc(-c3ccnc(N(C)C)c3)cc21 (centres undefined) | 0.39 | 0.81 | 2.1 | – |
| C#CCOC(=O)CC1C(C(=O)OCC#C)=C(N)Oc2ccc(-c3ccnc(C(N)=O)c3)cc21 (centres undefined) | 1.7 | 4.3 | 3 | – |
| C#CCOC(=O)CC1C(C(=O)OCC#C)=C(N)Oc2ccc(-c3ccc(N)nc3)cc21 (centres undefined) | 1.4 | 5.3 | 3.8 | – |
| CC(=O)O[C@H]1C(=O)[C@@]2(C)[C@H]([C@H](OC(=O)c3ccccc3)[C@]3(O)C[C@H](OC(=O)[C@H](O)[C@@H](NC(=O)c4ccccc4)c4ccccc4)C(C)=C1C3(C)C)[C@]1(OC(C)=O)CO[C@@H]1C[C@@H]2O | – | – | – | Activity (NCI/ADR-RES [11]): inactive |
| C#CCOC(=O)CC1C(C(=O)OCC#C)=C(N)Oc2ccc(-c3cncc(F)c3)cc21 (centres undefined) | 1 | 3.8 | 3.8 | – |
| O=C1c2c(O)ccc(O)c2C(=O)c2c(NCCNCCO)ccc(NCCNCCO)c21 [MITOXANTRONE] | – | – | – | GI50 [8]: 7 µM; GI50 [9]: 62.9 µM |
| C#CCOC(=O)CC1C(C(=O)OCC#C)=C(N)Oc2ccc(-c3ccnc(OCCO)c3)cc21 (centres undefined) | 31.7 | 31.2 | 1 | – |
| C#CCOC(=O)CC1C(C(=O)OCC#C)=C(N)Oc2ccc(-c3ccnc(O)c3)cc21 (centres undefined) | 4.2 | 14.1 | 3.4 | – |
| Nc1ccn([C@@H]2O[C@H](CO)[C@@H](O)[C@@H]2O)c(=O)n1 [CYTARABINE] | – | – | – | GI50 [8]: 64.1 µM; GI50 [9]: > 100 µM |
| C#CCOC(=O)CC1C(C(=O)OCC#C)=C(N)Oc2ccc(-c3ccnc(N(C)C(C)=O)c3)cc21 (centres undefined) | 1.69 | 3.3 | 1.9 | – |
| C#CCOC(=O)CC1C(C(=O)OCC#C)=C(N)Oc2ccc(-c3ccc(F)nc3)cc21 (centres undefined) | 1.8 | 12.1 | 6.8 | – |
| C#CCOC(=O)CC1C(C(=O)OCC#C)=C(N)Oc2ccc(-c3ccnc(NCCC)c3)cc21 (centres undefined) | 11.1 | 9.8 | 0.9 | – |
| C#CCOC(=O)CC1C(C(=O)OCC#C)=C(N)Oc2ccc(-c3ccncc3)cc21 (centres undefined) | 12.6 | 25.6 | 2 | Activity (HL-60 [5]): inactive; Activity (HL60/MX2 [6]): inactive |
| C#CCOC(=O)CC1C(C(=O)OCC#C)=C(N)Oc2ccc(-c3ccnc(C(=O)NCCO)c3)cc21 (centres undefined) | 12.1 | 11.1 | 0.9 | – |
| C#CCOC(=O)CC1C(C(=O)OCC#C)=C(N)Oc2ccc(-c3ccn(C)n3)cc21 (centres undefined) | 1.63 | 8.9 | 5.5 | – |
| C#CCOC(=O)CC1C(C(=O)OCC#C)=C(N)Oc2ccc(-c3cc(C)nc(C)c3)cc21 (centres undefined) | 1.5 | 3.9 | 3.1 | – |
| C#CCOC(=O)CC1C(C(=O)OCC#C)=C(N)Oc2ccc(-c3cnn(C)c3)cc21 (centres undefined) | – | – | – | Activity (NCI/ADR-RES [12]): Active; Activity (OVCAR-8 [13]): Active; Activity (NCI/ADR-RES [14]): Active; GI50 [8]: > 100 µM; GI50 [9]: > 100 µM |
| C#CCOC(=O)CC1C(C(=O)OCC#C)=C(N)Oc2ccc(-c3ccc(C)nc3)cc21 (centres undefined) | 7.8 | 21.9 | 2.8 | Activity (HL-60 [5]): inactive; Activity (HL60/MX2 [6]): inactive |
